Data from ChEMBL document CHEMBL3232838, “Synthesis, crystal structure and biological evaluation of some novel 1,2,4-triazolo[3,4-b]-1,3,4-thiadiazoles and 1,2,4-triazolo[3,4-b]-1,3,4-thiadiazines” (Eur J Med Chem, 2014).

Legend:
[1] = test system: Leishmania major; assay: Antileishmanial activity against promastigote form of Leishmania major at 10 uM after 72 hrs by MTT assay; format: functional
How it was run: (§1)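 Log-phase promastigotes grown at 25 °C in phenol-red-free D-MEM/F-12 with 10% heat-inactivated FBS, washed in PBS, seeded at 2.5×10⁶/mL (100 µL/well). Compounds in triplicate wells, 72 h at 25 °C; amphotericin B standard. MTT (5 mg/mL stock) 3 h, stopped with 50% isopropanol/10% SDS, OD570 minus 690. Percent inhibition vs control; mean ± SEM of three independent experiments.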

[2] = Anticancer activity against Syrian golden hamster BHK21 cells at 0.1 uM after 48 hrs by SRB assay; format: functional; details: Mesocricetus auratus, BHK-21, 48 h; read-out: GI
How it was run: (§2)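 RPMI-1640 culture with 10% heat-inactivated FBS, 2 mM glutamine, 1 mM pyruvate and penicillin/streptomycin at 37 °C, 5% CO2. Cells per 96-well well: H157 10⁴, BHK-21 5×10⁴. After 24 h, monolayers were exposed to 100, 10, 1 or 0.1 µM compound for 48 h, with vincristine as standard. Cells were fixed in cold 50% TCA (4 °C, 1 h) and stained with 0.4% SRB in 1% acetic acid (30 min). Dye was dissolved in 10 mM Tris and read at A490 minus A630. Read-out was percent inhibition.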

[3] = molecular target: Cholinesterase (Homo sapiens, UniProt P06276); assay: Inhibition of human BChE using butyrylthiocholine iodide as substrate preincubated for 10 mins before substrate addition after 15 mins by Ellman's method; set-up: concentration or dose not given beside the values
How it was run: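 Ellman assay in 50 mM Tris-HCl, 0.1 M NaCl, 0.02 M MgCl2, pH 8.0, with DMSO at 1% final. hBChE (3.4 U/mg) is preincubated with compound for 10 min at 25 °C. Blanks lack enzyme or substrate. IC50 from linear regression.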

[4] = Anticancer activity against Syrian golden hamster BHK21 cells at 10 uM after 48 hrs by SRB assay; format: functional; details: Mesocricetus auratus, BHK-21, 48 h; read-out: GI; how it was run: as §2
[5] = test system: NCI-H157; assay: Anticancer activity against human NCI-H157 cells at 10 uM after 48 hrs by SRB assay; format: functional; details: NCI-H157, 48 h, read-out: GI; how it was run: as §2
[6] = molecular target: Acetylcholinesterase (Electrophorus electricus, UniProt O42275); assay: (§3) Inhibition of electric eel acetylcholinesterase using acetylthiocholine iodide as substrate preincubated for 10 mins before substrate addition after 15 mins by Ellman's method
[7] = Anticancer activity against Syrian golden hamster BHK21 cells at 100 uM after 48 hrs by SRB assay; format: functional; details: Mesocricetus auratus, BHK-21, 48 h; read-out: GI; how it was run: as §2
[8] = test system: Leishmania major; assay: Antileishmanial activity against promastigote form of Leishmania major at 1 uM after 72 hrs by MTT assay; format: functional; how it was run: as §1
[9] = Anticancer activity against Syrian golden hamster BHK21 cells at 1 uM after 48 hrs by SRB assay; format: functional; details: Mesocricetus auratus, BHK-21, 48 h; read-out: GI; how it was run: as §2
[10] = test system: Leishmania major; assay: Antileishmanial activity against promastigote form of Leishmania major at 100 uM after 72 hrs by MTT assay; format: functional; how it was run: as §1
[11] = test system: NCI-H157; assay: Anticancer activity against human NCI-H157 cells at 0.1 uM after 48 hrs by SRB assay; format: functional; details: NCI-H157, 48 h, read-out: GI; how it was run: as §2
[12] = test system: NCI-H157; assay: Anticancer activity against human NCI-H157 cells at 1 uM after 48 hrs by SRB assay; format: functional; details: NCI-H157, 48 h, read-out: GI; how it was run: as §2
[13] = molecular target: Intestinal-type alkaline phosphatase (Bos taurus) (UniProt P19111); assay: (§4) Inhibition of calf intestinal alkaline phosphatase using p-nitrophenyl phosphate as substrate preincubated for 10 mins before substrate addition after 30 mins; set-up: concentration or dose not given beside the values
[14] = test system: NCI-H157; assay: Anticancer activity against human NCI-H157 cells at 100 uM after 48 hrs by SRB assay; format: functional; details: NCI-H157, 48 h, read-out: GI; how it was run: as §2
[15] = test system: Leishmania major; assay: Antileishmanial activity against promastigote form of Leishmania major at 0.1 uM after 72 hrs by MTT assay; format: functional; how it was run: as §1
[16] = molecular target: Acetylcholinesterase (Electrophorus electricus) (UniProt O42275); assay: as §3
[17] = molecular target: Intestinal-type alkaline phosphatase (Bos taurus, UniProt P19111); assay: as §4
Sequence of Intestinal-type alkaline phosphatase (P19111 whole entry): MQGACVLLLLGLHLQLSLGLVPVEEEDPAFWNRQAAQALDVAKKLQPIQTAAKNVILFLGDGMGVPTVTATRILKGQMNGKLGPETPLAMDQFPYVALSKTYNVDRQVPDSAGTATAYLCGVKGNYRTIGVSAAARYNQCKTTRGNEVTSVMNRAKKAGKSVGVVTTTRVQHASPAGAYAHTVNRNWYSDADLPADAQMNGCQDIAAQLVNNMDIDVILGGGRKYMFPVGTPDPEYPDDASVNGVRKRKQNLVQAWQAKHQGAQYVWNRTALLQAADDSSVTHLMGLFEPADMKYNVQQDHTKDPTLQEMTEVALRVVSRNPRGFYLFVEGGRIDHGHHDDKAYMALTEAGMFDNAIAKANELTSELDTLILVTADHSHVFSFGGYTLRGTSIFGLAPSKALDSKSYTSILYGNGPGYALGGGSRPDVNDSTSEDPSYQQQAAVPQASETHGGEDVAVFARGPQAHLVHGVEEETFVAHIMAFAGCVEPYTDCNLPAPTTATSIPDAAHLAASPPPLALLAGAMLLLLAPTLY

Sequence of Cholinesterase (P06276 whole entry): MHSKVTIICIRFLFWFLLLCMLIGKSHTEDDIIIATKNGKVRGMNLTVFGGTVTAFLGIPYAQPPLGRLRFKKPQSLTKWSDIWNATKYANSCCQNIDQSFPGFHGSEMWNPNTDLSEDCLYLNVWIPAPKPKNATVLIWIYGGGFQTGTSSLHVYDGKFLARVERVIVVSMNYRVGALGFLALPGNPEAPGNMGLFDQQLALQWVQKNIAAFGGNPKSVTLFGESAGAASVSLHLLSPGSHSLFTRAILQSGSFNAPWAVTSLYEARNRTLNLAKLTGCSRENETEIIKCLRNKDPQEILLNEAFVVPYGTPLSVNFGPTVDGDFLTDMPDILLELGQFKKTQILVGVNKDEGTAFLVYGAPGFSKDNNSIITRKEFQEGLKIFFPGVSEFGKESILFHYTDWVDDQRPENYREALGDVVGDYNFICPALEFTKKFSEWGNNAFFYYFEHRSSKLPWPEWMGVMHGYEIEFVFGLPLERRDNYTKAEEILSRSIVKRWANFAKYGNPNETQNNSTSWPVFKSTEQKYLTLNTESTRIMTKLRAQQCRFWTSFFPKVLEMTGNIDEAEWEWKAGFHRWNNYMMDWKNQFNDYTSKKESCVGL
Sequence of Acetylcholinesterase (O42275 whole entry): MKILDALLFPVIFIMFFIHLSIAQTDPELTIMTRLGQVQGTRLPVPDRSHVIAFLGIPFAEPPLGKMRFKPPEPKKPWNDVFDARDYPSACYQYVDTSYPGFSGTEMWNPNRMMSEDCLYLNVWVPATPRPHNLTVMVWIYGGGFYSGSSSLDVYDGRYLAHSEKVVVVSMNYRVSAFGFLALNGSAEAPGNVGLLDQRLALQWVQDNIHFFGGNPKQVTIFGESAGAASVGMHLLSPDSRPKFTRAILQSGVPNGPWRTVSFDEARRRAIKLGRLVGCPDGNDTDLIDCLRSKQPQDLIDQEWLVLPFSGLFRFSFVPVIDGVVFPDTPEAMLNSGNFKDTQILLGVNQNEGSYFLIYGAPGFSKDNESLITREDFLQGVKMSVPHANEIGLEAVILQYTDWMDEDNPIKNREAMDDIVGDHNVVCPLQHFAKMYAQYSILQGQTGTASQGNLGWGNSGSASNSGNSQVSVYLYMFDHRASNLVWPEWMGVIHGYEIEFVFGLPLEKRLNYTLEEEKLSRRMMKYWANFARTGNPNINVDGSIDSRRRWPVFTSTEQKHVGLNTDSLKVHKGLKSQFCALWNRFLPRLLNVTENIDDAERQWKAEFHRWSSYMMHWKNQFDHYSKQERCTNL
Sequence of Acetylcholinesterase (Electrophorus electricus) (O42275 24-633 limits assumed): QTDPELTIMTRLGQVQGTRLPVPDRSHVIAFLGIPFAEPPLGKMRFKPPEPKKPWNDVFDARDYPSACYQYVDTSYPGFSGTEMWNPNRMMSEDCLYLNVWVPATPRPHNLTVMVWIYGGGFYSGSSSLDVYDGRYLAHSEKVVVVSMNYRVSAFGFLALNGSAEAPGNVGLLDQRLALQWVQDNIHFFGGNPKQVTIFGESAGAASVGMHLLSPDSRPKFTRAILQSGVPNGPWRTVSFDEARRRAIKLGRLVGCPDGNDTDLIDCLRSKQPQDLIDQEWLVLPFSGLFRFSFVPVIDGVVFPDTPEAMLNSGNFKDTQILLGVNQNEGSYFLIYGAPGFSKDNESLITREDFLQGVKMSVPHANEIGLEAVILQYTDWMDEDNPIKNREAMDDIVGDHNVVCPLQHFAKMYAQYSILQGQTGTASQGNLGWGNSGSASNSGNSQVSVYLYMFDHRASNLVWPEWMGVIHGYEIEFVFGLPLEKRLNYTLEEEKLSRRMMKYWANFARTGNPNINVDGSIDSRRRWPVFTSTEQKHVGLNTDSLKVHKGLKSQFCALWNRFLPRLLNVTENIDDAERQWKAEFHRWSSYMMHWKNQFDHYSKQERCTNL
Sequence of Intestinal-type alkaline phosphatase (Bos taurus) (P19111 20-506 limits assumed): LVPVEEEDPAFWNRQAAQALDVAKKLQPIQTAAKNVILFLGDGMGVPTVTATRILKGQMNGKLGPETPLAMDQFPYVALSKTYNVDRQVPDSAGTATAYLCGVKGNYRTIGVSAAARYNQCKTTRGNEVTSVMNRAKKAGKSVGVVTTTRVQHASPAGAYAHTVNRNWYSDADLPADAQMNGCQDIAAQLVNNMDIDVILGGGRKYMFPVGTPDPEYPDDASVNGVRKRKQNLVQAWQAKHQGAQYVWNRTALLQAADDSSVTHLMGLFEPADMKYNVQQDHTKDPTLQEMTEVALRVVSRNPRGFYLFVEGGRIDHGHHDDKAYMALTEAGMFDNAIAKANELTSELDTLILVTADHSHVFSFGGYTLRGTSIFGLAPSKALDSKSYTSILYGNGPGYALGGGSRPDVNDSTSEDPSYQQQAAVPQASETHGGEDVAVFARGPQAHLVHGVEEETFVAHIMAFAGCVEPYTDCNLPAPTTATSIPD

SMILES | inhibition at 10 µM [1] [%] | inhibition of growth at 0.1 µM [2] [%] | inhibition [3] [%] | inhibition of growth at 10 µM [4] [%] | inhibition of growth at 10 µM [5] [%] | IC50 [6] [µM] | inhibition of growth at 100 µM [7] [%] | inhibition at 1 µM [8] [%] | inhibition of growth at 1 µM [9] [%] | inhibition at 100 µM [10] [%] | inhibition of growth at 0.1 µM [11] [%] | inhibition of growth at 1 µM [12] [%] | inhibition [13] [%] | inhibition of growth at 100 µM [14] [%] | inhibition at 0.1 µM [15] [%] | IC50 [3] [µM] | inhibition [16] [%] | IC50 [17] [µM]
COc1cccc(C2=Nn3c(nnc3-c3ccncc3)SC2)c1 | 35.2 | 52.4 | 28.9 | 69.9 | 51.1 | 23.8 | 73.3 | 32.3 | 66.7 | 38.6 | 43.1 | 47.5 | 38.5 | 54.4 | 29.3 |  |  | 
Clc1cccc(C2=Nn3c(nnc3-c3ccncc3)SC2)c1 | 38.3 | 46.2 |  | 53.3 | 63.8 | 22.7 | 56.4 | 34.6 | 50.3 | 41.8 | 57.4 | 60.8 | 48 | 67.4 | 31.7 | 39.4 |  | 
c1cc(-c2nnc3sc(-c4ccoc4)nn23)ccn1 | 51.5 | 20.3 |  | 28.7 | 61.6 |  | 31.2 | 48.5 | 23.3 | 54.6 | 54.8 | 57.7 |  | 64.3 | 45.2 | 36.2 | 34.6 | 7.71
Fc1cc(Cl)c(-c2nn3c(-c4ccncc4)nnc3s2)cc1F | 37.9 | 46.7 | 18.2 | 53.9 | 45.2 |  | 58.9 | 35.4 | 49.7 | 40.3 | 36.4 | 41.4 | 31.6 | 49.2 | 31.3 |  | 47.2 | 
Cc1ccc(C2=Nn3c(nnc3-c3ccncc3)SC2)cc1 | 39.8 | 53.1 |  | 68.7 | 57.3 |  | 72.6 | 37.7 | 62 | 43.9 | 50.3 | 53.2 | 35.7 | 63.8 | 34.5 | 26.1 | 46.1 | 
Clc1ccc(C2=Nn3c(nnc3-c3ccncc3)SC2)cc1Cl | 56.4 | 52.8 |  | 59.4 | 67.4 |  | 63.5 | 52.3 | 56.5 | 59.8 | 59.4 | 63.5 |  | 72.1 | 49.3 | 12.2 | 46 | 1.32
Oc1ccccc1OCc1nn2c(-c3ccncc3)nnc2s1 | 34.6 | 43.8 |  | 49.9 | 37.3 | 54 | 53.8 | 31.2 | 46.3 | 37.2 | 31.8 | 35.9 | 46 | 41.8 | 27.8 | 18 |  | 
Cc1occc1-c1nn2c(-c3ccncc3)nnc2s1 | 30.8 | 54.6 | 41.2 | 61.6 | 55.1 | 51.2 | 64.7 | 27.3 | 57 | 34.9 | 47.1 | 51.9 | 29.9 | 58.4 | 25.1 |  |  | 
